Test results as given in publication PMC6545551 (ACS Omega, 2019).
pIC50: −log10 of the molar value. Like-named read-outs stand apart in the source and are kept apart here.

Key:
ovine COX-1 = target: T1, ovine COX-1 (Ovis aries, UniProt P05979); assay: Inhibition of purified ovine COX-1; format: biochemical
T1 sequence (P05979 25-600): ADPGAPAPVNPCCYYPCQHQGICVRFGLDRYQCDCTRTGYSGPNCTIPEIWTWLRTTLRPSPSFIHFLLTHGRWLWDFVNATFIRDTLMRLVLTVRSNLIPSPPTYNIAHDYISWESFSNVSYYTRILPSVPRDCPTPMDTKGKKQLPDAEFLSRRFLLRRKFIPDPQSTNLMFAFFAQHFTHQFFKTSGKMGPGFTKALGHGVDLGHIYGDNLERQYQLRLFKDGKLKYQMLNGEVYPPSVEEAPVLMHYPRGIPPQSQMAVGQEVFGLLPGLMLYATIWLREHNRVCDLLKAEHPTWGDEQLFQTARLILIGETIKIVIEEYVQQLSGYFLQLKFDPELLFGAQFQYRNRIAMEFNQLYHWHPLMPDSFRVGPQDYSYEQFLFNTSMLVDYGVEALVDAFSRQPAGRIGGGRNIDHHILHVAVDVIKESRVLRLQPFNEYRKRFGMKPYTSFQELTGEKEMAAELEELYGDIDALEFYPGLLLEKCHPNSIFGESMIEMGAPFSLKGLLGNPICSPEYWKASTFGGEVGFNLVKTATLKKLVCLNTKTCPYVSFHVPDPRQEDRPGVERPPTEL

mouse COX-2 = target: T2, mouse COX-2 (Mus musculus, UniProt Q05769); assay: Inhibition of purified COX-2; format: biochemical
T2 sequence (Q05769 18-604): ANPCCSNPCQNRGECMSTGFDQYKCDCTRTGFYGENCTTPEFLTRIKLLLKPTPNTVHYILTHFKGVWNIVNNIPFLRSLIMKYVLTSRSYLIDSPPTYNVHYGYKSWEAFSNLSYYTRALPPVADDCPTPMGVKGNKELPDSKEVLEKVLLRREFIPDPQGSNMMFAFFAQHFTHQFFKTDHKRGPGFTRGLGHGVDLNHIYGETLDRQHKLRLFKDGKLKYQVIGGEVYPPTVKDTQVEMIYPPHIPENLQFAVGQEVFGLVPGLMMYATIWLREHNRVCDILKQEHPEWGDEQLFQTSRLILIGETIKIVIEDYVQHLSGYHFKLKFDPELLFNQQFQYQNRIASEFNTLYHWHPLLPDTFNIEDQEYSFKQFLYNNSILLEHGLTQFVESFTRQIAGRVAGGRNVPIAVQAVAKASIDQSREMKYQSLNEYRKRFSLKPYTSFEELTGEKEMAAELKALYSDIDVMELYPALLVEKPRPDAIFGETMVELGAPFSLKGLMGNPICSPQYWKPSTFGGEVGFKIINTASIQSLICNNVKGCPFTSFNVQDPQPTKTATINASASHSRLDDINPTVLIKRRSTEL

COX-1 in OVCAR3 cells = COX-1 in OVCAR3 cells (Homo sapiens, UniProt P23219); assay: Inhibition of COX-1 in intact OVCAR3 cells; format: cell-based
[1] = target: T3, COX-2 in 1483 HNSCC cells (Homo sapiens, UniProt P35354); assay: Inhibition of COX-2 in intact 1483 HNSCC cells; format: cell-based
T3 sequence (P35354 18-604): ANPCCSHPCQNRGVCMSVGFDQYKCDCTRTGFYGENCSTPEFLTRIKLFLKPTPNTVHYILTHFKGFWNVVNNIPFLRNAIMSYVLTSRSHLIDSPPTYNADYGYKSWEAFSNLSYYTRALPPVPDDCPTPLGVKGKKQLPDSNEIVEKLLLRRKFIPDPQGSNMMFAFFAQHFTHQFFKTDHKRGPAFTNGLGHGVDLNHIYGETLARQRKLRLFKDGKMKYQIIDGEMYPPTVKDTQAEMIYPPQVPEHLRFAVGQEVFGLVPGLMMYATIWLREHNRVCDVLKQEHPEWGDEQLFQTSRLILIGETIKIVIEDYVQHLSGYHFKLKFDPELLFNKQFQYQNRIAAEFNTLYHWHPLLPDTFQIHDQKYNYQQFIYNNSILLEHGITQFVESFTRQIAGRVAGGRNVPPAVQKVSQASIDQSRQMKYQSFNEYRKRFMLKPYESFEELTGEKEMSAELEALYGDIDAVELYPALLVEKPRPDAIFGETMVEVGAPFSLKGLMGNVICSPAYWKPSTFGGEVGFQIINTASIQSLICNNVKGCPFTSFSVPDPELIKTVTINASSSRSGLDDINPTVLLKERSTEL

[2] = Plasma protein binding, mouse plasma; format: in vitro ADME
Procedure, shortened: (§1)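 Equilibrium dialysis in a high-throughput micro-equilibrium device, with test compound incubated in mouse, dog or human plasma at 37 °C. Samples were taken at 0 and 4.5 h and quantified by fast-gradient LC–MS/MS. Unbound fraction was calculated as buffer-side concentration divided by protein-side concentration. Recovery was the summed buffer and protein chamber concentrations relative to the 0 h concentration.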

[3] = Plasma protein binding, dog plasma; format: in vitro ADME
Procedure, shortened: as §1

[4] = Plasma protein binding, human plasma; format: in vitro ADME
Procedure, shortened: as §1

[5] = Plasma protein binding, free fraction across species; format: in vitro ADME; settings: mouse, dog, human
Procedure, shortened: as §1

[6] = In vivo plasma half-life of FDF in mice; settings: male, CD-1, mouse, ip, 10 mg/kg
[7] = In vivo biodistribution and defluorination of unlabeled FDF in C57BL/6 mice; parameters: species or system mouse; settings: 10 mg/kg i.p., 60 min
Procedure, shortened: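 Male C57BL/6 mice (30 g, three per group) received unlabeled test compound at 10 mg/kg i.p. "at 10 min intervals." At 60 min, brain, lungs, heart, kidney, liver and muscle were taken, rinsed in cold PBS and frozen at −80 °C. Tissues were homogenized in acetonitrile, extracts dried and reconstituted in methanol/water. Quantitation was by C18 LC–MS/MS, SRM m/z 279 → 236, against a 1:1 methanol/water standard curve.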

COX-1 in OVCAR3 cells, sequence (P23219 24-599): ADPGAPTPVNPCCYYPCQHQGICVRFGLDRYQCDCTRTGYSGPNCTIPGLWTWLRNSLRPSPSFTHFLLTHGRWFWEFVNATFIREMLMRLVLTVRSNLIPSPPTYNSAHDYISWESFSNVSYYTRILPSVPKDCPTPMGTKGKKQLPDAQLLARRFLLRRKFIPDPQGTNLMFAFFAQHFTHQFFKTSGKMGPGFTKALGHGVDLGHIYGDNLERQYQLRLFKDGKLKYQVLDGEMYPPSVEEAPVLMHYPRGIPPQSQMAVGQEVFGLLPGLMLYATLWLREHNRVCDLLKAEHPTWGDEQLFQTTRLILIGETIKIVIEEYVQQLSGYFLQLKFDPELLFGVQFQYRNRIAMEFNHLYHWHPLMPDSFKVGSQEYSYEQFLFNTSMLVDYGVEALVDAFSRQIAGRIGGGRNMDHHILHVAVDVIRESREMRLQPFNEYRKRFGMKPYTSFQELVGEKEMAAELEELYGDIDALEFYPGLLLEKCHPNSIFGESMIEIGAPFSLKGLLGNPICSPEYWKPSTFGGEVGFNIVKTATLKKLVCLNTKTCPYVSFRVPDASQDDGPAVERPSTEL

For COc1ccc([I+]c2ccc(C3=C(c4ccc(C)cc4)C(C)(C)OC3=O)cc2)cc1.Cc1ccc(S(=O)(=O)[O-])cc1 [Compound 7, (4-(5,5-Dimethyl-2-oxo-4-(p-tolyl)-2,5-dihydrofuran-3-yl)phenyl)(4-methoxyphenyl)iodonium Tosylate], the pIC50 (ovine COX-1) was less than 4.60, the “Inhibition of purified COX-1 (in words)” value (ovine COX-1) was “failed to inhibit” and the “Inhibition of purified COX-2 (in words)” value (mouse COX-2) was “failed to inhibit”. For the same molecule, the pIC50 (COX-1 in OVCAR3 cells) was less than 5.30, the “Inhibition of COX-1 in intact OVCAR3 cells (in words)” value (COX-1 in OVCAR3 cells) was “inactive” and the pIC50 [1] was less than 5.30. For the same molecule, the “Inhibition of COX-2 in 1483 HNSCC cells (in words)” value [1] was “inactive”.

In the case of CC1(C)OC(=O)C(c2ccccc2)=C1c1ccccc1 [Compound 1, 5,5-Dimethyl-3,4-diphenylfuran-2(5H)-one], the pIC50 (ovine COX-1) was 6.44, the “Inhibition of purified COX-2 (in words)” value (mouse COX-2; at concentrations up to 25 μM) was “no inhibition” and the pIC50 (COX-1 in OVCAR3 cells) was 6.92. For the same molecule, the pIC50 [1] was less than 5.30.

A pIC50 (ovine COX-1) of 6.85, a pIC50 (COX-1 in OVCAR3 cells) of 6.66 and a pIC50 [1] of less than 5.30 were found for Cc1ccc(C2=C(c3ccc(F)cc3)C(=O)OC2(C)C)cc1 [Compound 4, 3-(4-Fluorophenyl)-5,5-dimethyl-4-(p-tolyl)furan-2(5H)-one] in this work. For the same molecule, the fraction unbound at 4.5 h [2] was 0.025, the fraction unbound at 4.5 h [3] was roughly 0.01 and the fraction unbound at 4.5 h [4] was roughly 0.01. The fraction unbound at 4.5 h [5] was 0.0099 to 0.025, the half-life [6] was 1.2 h and the “Defluorinated metabolite in other organs” value [7] was “below the quantification limit”. The “Uptake in the kidney (average)” value [7] was 8.87 nmol/g tissue and the “Uptake in the liver (overall average)” value [7] was 0.61 nmol/g tissue.

A pIC50 (ovine COX-1) of 7.30, a pIC50 (COX-1 in OVCAR3 cells) of 6.31 and a pIC50 [1] of less than 5.30 were found for Cc1ccc(C2=C(c3ccccc3)C(=O)OC2(C)C)cc1 [Compound 2, 5,5-Dimethyl-3-phenyl-4-(p-tolyl)furan-2(5H)-one] in this work.

A pIC50 (ovine COX-1) of 7.30, a pIC50 (COX-1 in OVCAR3 cells) of 6.89 and a pIC50 [1] of less than 5.30 were found for Cc1ccc(C2=C(c3cccc(F)c3)C(=O)OC2(C)C)cc1 [Compound 5, 3-(3-Fluorophenyl)-5,5-dimethyl-4-(p-tolyl)furan-2(5H)-one] in this work.

A pIC50 (ovine COX-1) of 7.40, a pIC50 (COX-1 in OVCAR3 cells) of 6.10 and a pIC50 [1] of less than 5.30 were found for Cc1ccc(C2=C(c3ccc(I)cc3)C(=O)OC2(C)C)cc1 [Compound 6, 3-(4-Iodophenyl)-5,5-dimethyl-4-(p-tolyl)furan-2(5H)-one] in this work.

A pIC50 (ovine COX-1) of 6.19, a pIC50 (COX-1 in OVCAR3 cells) of 6.55 and a pIC50 [1] of less than 5.30 were found for CC1(C)OC(=O)C(c2ccc(F)cc2)=C1c1ccccc1 [Compound 3, 3-(4-Fluorophenyl)-5,5-dimethyl-4-phenylfuran-2(5H)-one] in this work.
